Assay: silicate ester hydrolysis rate study by 1H NMR
Format: physicochemical
Settings: for ∼krel of hydrolysis at C2′: C2′ silicate; for ∼krel of hydrolysis at C2′ / ∼krel of hydrolysis at C7: kobs relative to that of 1d; for ∼krel of hydrolysis at C7: C7 silicate; for difference in krel, triethyl vs trioctyl silicate: 1a vs 1b (PTX) or 4a vs 4b
Procedure, shortened: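 About 10 mg silicate ester in 900 μL acetone-d6, then 100 μL of 9:1 v/v D2O/TFA added and mixed. Held at 22 °C ± 1.0 °C. 1H NMR at 500 MHz (16 or 32 transients) at 8–30 time points over more than 3 half-lives. The 2′/7-methine signals of silicate and free taxane were integrated against H5. kobs came from the ln[species] vs time slope (three replicates). krel is kobs divided by that of the reference silicate.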

Molecule	∼krel of hydrolysis at C2′	∼krel of hydrolysis at C7	difference in krel, triethyl vs trioctyl silicate
2′-(Di-tert-butoxyethoxysilyl)docetaxel [4e]	5.0	–	–
CCO[Si](O[C@@H](C(=O)O[C@H]1C[C@@]2(O)[C@@H](OC(=O)c3ccccc3)[C@@H]3[C@]4(OC(C)=O)CO[C@@H]4C[C@H](O)[C@@]3(C)C(=O)[C@H](OC(C)=O)C(=C1C)C2(C)C)[C@@H](NC(=O)c1ccccc1)c1ccccc1)(OC(C)(C)C)OC(C)(C)C [1f, 2′-O-[(Di-tert-butoxy)(ethoxy)silyl]paclitaxel]	5.6	–	–
CCCCCCCCO[Si](OCCCCCCCC)(OCCCCCCCC)O[C@H]1C[C@H]2OC[C@@]2(OC(C)=O)[C@H]2[C@H](OC(=O)c3ccccc3)[C@]3(O)C[C@H](OC(=O)[C@H](O)[C@@H](NC(=O)c4ccccc4)c4ccccc4)C(C)=C([C@@H](OC(C)=O)C(=O)[C@]12C)C3(C)C [3b, 7-O-(Tri-n-octyloxysilyl)paclitaxel]	–	450	–
CCO[Si](OCC)(OCC)O[C@H]1C[C@H]2OC[C@@]2(OC(C)=O)[C@H]2[C@H](OC(=O)c3ccccc3)[C@]3(O)C[C@H](OC(=O)[C@H](O)[C@@H](NC(=O)c4ccccc4)c4ccccc4)C(C)=C([C@@H](OC(C)=O)C(=O)[C@]12C)C3(C)C [3a, 7-O-(Triethoxysilyl)paclitaxel]	–	2200	–
CCO[Si](OCC)(OCC)O[C@@H](C(=O)O[C@H]1C[C@@]2(O)[C@@H](OC(=O)c3ccccc3)[C@@H]3[C@]4(OC(C)=O)CO[C@@H]4C[C@H](O)[C@@]3(C)C(=O)[C@H](OC(C)=O)C(=C1C)C2(C)C)[C@@H](NC(=O)c1ccccc1)c1ccccc1 [1a, 2′-O-[(Triethoxy)silyl]paclitaxel]	18000	–	~3
CC(=O)O[C@H]1C(=O)[C@@]2(C)[C@H]([C@H](OC(=O)c3ccccc3)[C@]3(O)C[C@H](OC(=O)[C@H](O[Si](OC(C)=O)(OC(C)(C)C)OC(C)(C)C)[C@@H](NC(=O)c4ccccc4)c4ccccc4)C(C)=C1C3(C)C)[C@]1(OC(C)=O)CO[C@@H]1C[C@@H]2O [1g, 2′-O-(Di-tert-butoxyacetoxysilyl)paclitaxel]	1900	–	–
CCO[Si](OCC)(OCC)O[C@H]1C[C@H]2OC[C@@]2(OC(C)=O)[C@H]2[C@H](OC(=O)c3ccccc3)[C@]3(O)C[C@H](OC(=O)[C@H](O[Si](OCC)(OCC)OCC)[C@@H](NC(=O)c4ccccc4)c4ccccc4)C(C)=C([C@@H](OC(C)=O)C(=O)[C@]12C)C3(C)C [2a, 2′,7-Di-O-(triethoxysilyl)paclitaxel]	15000	2100	–
CC(=O)O[C@H]1C(=O)[C@@]2(C)[C@H]([C@H](OC(=O)c3ccccc3)[C@]3(O)C[C@H](OC(=O)[C@H](O[Si](OC4CC(C)CCC4C(C)C)(OC4CC(C)CCC4C(C)C)OC4CC(C)CCC4C(C)C)[C@@H](NC(=O)c4ccccc4)c4ccccc4)C(C)=C1C3(C)C)[C@]1(OC(C)=O)CO[C@@H]1C[C@@H]2O (some centres unmarked) [1d, 2′-[(Trimenthyloxy)silyl]paclitaxel]	1.0	–	–
CCCCCCCCO[Si](OCCCCCCCC)(OCCCCCCCC)O[C@H]1C[C@H]2OC[C@@]2(OC(C)=O)[C@H]2[C@H](OC(=O)c3ccccc3)[C@]3(O)C[C@H](OC(=O)[C@H](O[Si](OCCCCCCCC)(OCCCCCCCC)OCCCCCCCC)[C@@H](NC(=O)c4ccccc4)c4ccccc4)C(C)=C([C@@H](OC(C)=O)C(=O)[C@]12C)C3(C)C [2b, 2′,7-Di-O-(Tri-n-octyloxysilyl)paclitaxel]	3800	340	–
CC(=O)O[C@H]1C(=O)[C@]2(C)[C@@H](O[Si](OC(C)C)(OC(C)C)OC(C)C)C[C@H]3OC[C@@]3(OC(C)=O)[C@H]2[C@H](OC(=O)c2ccccc2)[C@]2(O)C[C@H](OC(=O)[C@H](O[Si](OC(C)C)(OC(C)C)OC(C)C)[C@@H](NC(=O)c3ccccc3)c3ccccc3)C(C)=C1C2(C)C [2c, 2′,7-Di-O-(triisopropoxysilyl)paclitaxel]	520	46	–
CC(=O)O[C@H]1C(=O)[C@@]2(C)[C@H]([C@H](OC(=O)c3ccccc3)[C@]3(O)C[C@H](OC(=O)[C@H](O[Si](OC(C)C)(OC(C)C)OC(C)C)[C@@H](NC(=O)c4ccccc4)c4ccccc4)C(C)=C1C3(C)C)[C@]1(OC(C)=O)CO[C@@H]1C[C@@H]2O [1c, 2′-O-[(Triisopropoxy)silyl]paclitaxel]	570	–	–

Other lines, results leading:

∼krel of hydrolysis at C2′	∼krel of hydrolysis at C7	difference in krel, triethyl vs trioctyl silicate	Molecule
6500	–	~3	2′-O-(Triethoxysilyl)docetaxel [4a]
2600	–	–	2′-O-(Tri-n-octyloxysilyl)docetaxel [4b]
260	–	–	2′-O-(Triisopropoxysilyl)docetaxel [4c]
0.88	–	–	2′-(Trimenthyloxysilyloxy)docetaxel [4d]
